From ChEMBL document CHEMBL1153567, “Synthesis of novel pyrazole derivatives and evaluation of their antidepressant and anticonvulsant activities” (2009)
Active and inactive are the calls of the source. The calls are words filed in the database; no cut-off is given here.

Columns and labels:
Mus musculus [1] = experiment: Antidepressant activity in Swiss-Webster mouse assessed as reduction in duration of immobility time at 10 mg/kg, ip by tail suspension behavioral despair test; format: functional; set-up: scale not given: the % may be the effect or the level left; conditions: route intraperitoneal
How it was run: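 Tail suspension test in mice (n = 6/group; 22 ± 3 °C, 60 ± 5% humidity, 12 h light cycle, acclimated ≥2 days). Doses given ip in 0.5% w/v CMC at 0.5 mL/100 g; controls received CMC, imipramine 10 mg kg⁻¹ ip as reference. After 1 h, mice hung by tape 1 cm from the tail tip, 80 cm above the floor. Passive, motionless immobility timed over 6 min; mean ± S.E.M. and % change from control.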

Mus musculus [2] = experiment: Antidepressant activity in Swiss-Webster mouse assessed as reduction in duration of immobility time at 10 mg/kg, ip by tail suspension behavioral despair test relative to imipramine; format: functional; set-up: scale not given: the % may be the effect or the level left; conditions: route intraperitoneal
Mus musculus [3] = experiment: Anticonvulsant activity in Swiss-Webster mouse assessed as protection against PTZ-induced clonic seizures at 20 mg/kg, ip administered 1 hr before PTZ; format: functional; conditions: route intraperitoneal
How it was run: (§1)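 Mice (n = 6/group), kept at 22 ± 3 °C, 60 ± 5% humidity, 12 h light/dark cycle, acclimated ≥2 days, free food and water. Agents given ip in 0.5% w/v CMC in water at 0.5 mL/100 g. After 1 h, PTZ 100 mg kg⁻¹ ip (0.5% solution). Observed 30 min; no clonic spasm episode lasting ≥5 s counted as protection. % protection = (control − treated convulsions)/control × 100.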

Mus musculus [4] = experiment: Anticonvulsant activity in Swiss-Webster mouse assessed as protection against PTZ-induced clonic seizures at 30 mg/kg, ip administered 1 hr before PTZ; format: functional, organism-based; set-up: dose 30 mg/kg; how it was run: as §1
Mus musculus [5] = experiment: Anticonvulsant activity in Swiss-Webster mouse assessed as protection against PTZ-induced clonic seizures at 20 mg/kg, ip administered 1 hr before PTZ

SMILES: O=C(NNC(=O)c1cccs1)c1cccs1
- Activity (Mus musculus [1]): 72.22%

SMILES: O=C(NNC(=O)c1ccccn1)c1ccccn1
- Activity (Mus musculus [1]): 32.39%
- Activity (Mus musculus [2]): 80.2%

SMILES: O=C(NNC(=O)c1cc2ccccc2[nH]1)c1cc2ccccc2[nH]1
- Activity (Mus musculus [1]): 17.8%

SMILES: CCOC(=O)c1[nH]n(C(=O)c2ccccc2)c(=O)c1C#N
- Activity (Mus musculus [1]): 24.41%
- Activity (Mus musculus [2]): 71.8%
- Activity (Mus musculus [3]): 74.5%
- Activity (Mus musculus [4]): Active

SMILES: N#CC1=C(N)N(C(=O)c2ccccc2)NC1(C#N)C#N
- Activity (Mus musculus [1]): 9.37%

SMILES: CCOC(=O)c1[nH]n(C(=O)c2cc3ccccc3[nH]2)c(=O)c1C#N
- Activity (Mus musculus [1]): 30.54%
- Activity (Mus musculus [2]): 78.1%
- Activity (Mus musculus [3]): 74%
- Activity (Mus musculus [4]): Active

SMILES: CCOC(=O)c1[nH]n(C(=O)c2ccccn2)c(=O)c1C#N
- Activity (Mus musculus [1]): 36.99%
- Activity (Mus musculus [2]): 86.1%
- Activity (Mus musculus [3]): 53.7%

SMILES: CCOC(=O)c1[nH]n(C(=O)c2cccs2)c(=O)c1C#N
- Activity (Mus musculus [1]): 18.33%
- Activity (Mus musculus [2]): 66.4%
- Activity (Mus musculus [3]): 78.7%
- Activity (Mus musculus [4]): Active

SMILES: CN(C)CCCN1c2ccccc2CCc2ccccc21 [IMIPRAMINE]
- Activity (Mus musculus [1]): 45.75%

SMILES: O=C(NNC(=O)c1ccccc1)c1ccccc1
- Activity (Mus musculus [1]): 71.96%
- Activity (Mus musculus [3]): 65.1%

SMILES: O=C1NC(=O)C(c2ccccc2)(c2ccccc2)N1
- Activity (Mus musculus [5]): Active

SMILES: N#CC1=C(N)N(C(=O)c2cccs2)NC1(C#N)C#N
- Activity (Mus musculus [1]): 10.6%
- Activity (Mus musculus [3]): 56.8%

SMILES: N#CC1=C(N)N(C(=O)c2ccccn2)NC1(C#N)C#N
- Activity (Mus musculus [1]): 38.76%
- Activity (Mus musculus [2]): 88.6%

SMILES: N#CC1=C(N)N(C(=O)c2cc3ccccc3[nH]2)NC1(C#N)C#N
- Activity (Mus musculus [1]): 17.67%
